Assay results published in ChEMBL document CHEMBL4020840, “Synthesis and Biological Evaluation of Selenium-Containing 4-Anilinoquinazoline Derivatives as Novel Antimitotic Agents” (J Med Chem, 2018).

Tests used:
A549 [1] = test: Induction of apoptosis in human A549 cells assessed as necrotic cells at 4 nM after 48 hrs by Annexin V-FITC/propidium iodide staining based flow cytometry relative to control; format: functional
A549 [2] = test: Induction of apoptosis in human A549 cells assessed as late apoptotic cells at 4 nM after 48 hrs by Annexin V-FITC/propidium iodide staining based flow cytometry (reference value: 0.03%); format: functional
A549 [3] = test: Induction of mitochondrial membrane disruption in human A549 cells assessed as cells with intact mitochondrial membrane at 8 nM after 48 hrs by JC1 staining based flow cytometry (reference value: 99.13%); format: functional
HCT-116 = test: Growth inhibition of human HCT116 cells after 48 hrs by MTT assay; format: functional, cell-based; conditions: HCT-116, 48 h
Procedure, shortened: (§1)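 MTT assay: log-phase cells plated at 5 × 10³/well for 24 h, then exposed to a range of test concentrations for 48 h. MTT (5 mg/mL) added for 4 h, formazan dissolved in DMSO, absorbance read at 570 nm. IC50 is the concentration giving 50% growth inhibition, from dose-response curves; at least three independent experiments, mean ± SE.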

A549 [4] = test: Induction of apoptosis in human A549 cells assessed as live cells at 4 nM after 48 hrs by Annexin V-FITC/propidium iodide staining based flow cytometry (reference value: 98.49%); format: functional
RKO = test: Growth inhibition of human RKO cells after 48 hrs by MTT assay; format: functional, cell-based; procedure, shortened: as §1
MGC-803 = test: Antiproliferative activity against human MGC803 cells after 48 hrs by MTT assay; format: functional, cell-based; conditions: MGC-803, 48 h; procedure, shortened: as §1
[5] = Inhibition of porcine brain tubulin polymerization measured every 60 secs for 90 mins by DAPI staining based fluorescence assay; design: species or system Sus scrofa
Procedure, shortened: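 Purified tubulin was tested in a kit assay. Final buffer: 80 mM PIPES sesquisodium (pH 6.9), 2.0 mM MgCl₂, 0.5 mM EGTA, 1 mM GTP, 10.2% glycerol. Compound (0.1–10 μM) was prewarmed at 37 °C for 1 min before tubulin was added. DAPI reporter fluorescence (ex 340 / em 410 nm) was read every 60 s for 90 min. Area under the curve gave percent inhibition versus control and the IC50.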

A549 [6] = test: Induction of apoptosis in human A549 cells assessed as live cells at 2 nM after 24 hrs by Annexin V-FITC/propidium iodide staining based flow cytometry (reference value: 98.84%); format: functional
A549 [7] = test: Induction of apoptosis in human A549 cells assessed as early apoptotic cells at 2 nM after 24 hrs by Annexin V-FITC/propidium iodide staining based flow cytometry (reference value: 0.98%); format: functional
A549 [8] = test: Induction of apoptosis in human A549 cells assessed as late apoptotic cells at 2 nM after 48 hrs by Annexin V-FITC/propidium iodide staining based flow cytometry (reference value: 0.03%); format: functional
A549 [9] = test: Induction of mitochondrial membrane disruption in human A549 cells assessed as cells with mitochondrial membrane potential loss at 4 nM after 48 hrs by JC1 staining based flow cytometry (reference value: 0.82%); format: functional
A549 [10] = test: Induction of apoptosis in human A549 cells assessed as necrotic cells at 2 nM after 24 hrs by Annexin V-FITC/propidium iodide staining based flow cytometry (reference value: 0.10%); format: functional
A549 [11] = test: Induction of mitochondrial membrane disruption in human A549 cells assessed as cells with intact mitochondrial membrane at 2 nM after 48 hrs by JC1 staining based flow cytometry (reference value: 99.13%); format: functional
BJ = test: Antiproliferative activity against human BJ cells after 48 hrs by MTT assay; format: cell-based; procedure, shortened: as §1
A549 [12] = test: Induction of apoptosis in human A549 cells assessed as late apoptotic cells at 2 nM after 24 hrs by Annexin V-FITC/propidium iodide staining based flow cytometry (reference value: 0.08%); format: functional
A549 [13] = test: Induction of apoptosis in human A549 cells assessed as necrotic cells at 2 nM after 48 hrs by Annexin V-FITC/propidium iodide staining based flow cytometry relative to control; format: functional
A549 [14] = test: Induction of apoptosis in human A549 cells assessed as early apoptotic cells at 4 nM after 48 hrs by Annexin V-FITC/propidium iodide staining based flow cytometry (reference value: 1.48%); format: functional
LoVo = test: Growth inhibition of human LoVo cells after 48 hrs by MTT assay; format: functional, cell-based; procedure, shortened: as §1
A549/CDDP = test: Growth inhibition of human A549/CDDP cells after 48 hrs by MTT assay; format: functional, cell-based; procedure, shortened: as §1
MCF7 = test: Antiproliferative activity against human MCF7 cells after 48 hrs by MTT assay; format: functional, cell-based; conditions: MCF7, 48 h; procedure, shortened: as §1
HeLa = test: Antiproliferative activity against human HeLa cells after 48 hrs by MTT assay; format: functional, cell-based; procedure, shortened: as §1
[15] = Selectivity index, ratio of IC50 for human LO2 cells to IC50 for human A549 cells; format: functional
Procedure, shortened: (§2)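 MTT assay in normal cells and A549: seeding at 5 × 10³ cells/well for 24 h, 48 h compound exposure, then 5 mg/mL MTT for 4 h, DMSO solubilisation and absorbance at 570 nm. IC50 values came from dose–response curves of at least three independent experiments. Selectivity ratio = IC50 in normal cells / IC50 in A549.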

A549 [16] = test: Induction of apoptosis in human A549 cells assessed as late apoptotic cells at 4 nM after 24 hrs by Annexin V-FITC/propidium iodide staining based flow cytometry (reference value: 0.08%); format: functional
L02 = test: Antiproliferative activity against human LO2 cells after 48 hrs by MTT assay; format: cell-based; conditions: L02, 48 h; procedure, shortened: as §1
A549 [17] = test: Induction of mitochondrial membrane disruption in human A549 cells assessed as cells with mitochondrial membrane potential loss at 2 nM after 48 hrs by JC1 staining based flow cytometry (reference value: 0.82%); format: functional
A549 [18] = test: Induction of apoptosis in human A549 cells assessed as necrotic cells at 4 nM after 24 hrs by Annexin V-FITC/propidium iodide staining based flow cytometry (reference value: 0.10%); format: functional
[19] = Resistance factor, ratio of IC50 for human A549/CDDP cells to IC50 for human A549 cells; format: functional
Procedure, shortened: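 MTT assay: log-phase cells were seeded at 5 × 10³/well for 24 h, then exposed to a concentration series for 48 h. MTT (5 mg/mL) was added for 4 h, formazan was dissolved in DMSO, and A570 was read. IC50 values came from dose–response curves of at least three independent experiments. Resistance factor = IC50 in the resistant line / IC50 in the parental sensitive line.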

HepG2 = test: Growth inhibition of human HepG2 cells after 48 hrs by MTT assay; format: functional, cell-based; conditions: HepG2, 48 h; procedure, shortened: as §1
MDA-MB-231 = test: Growth inhibition of human MDA-MB-231 cells after 48 hrs by MTT assay; format: functional, cell-based; conditions: MDA-MB-231, 48 h; procedure, shortened: as §1
[20] = Selectivity index, ratio of IC50 for human BJ cells to IC50 for human A549 cells; format: functional; procedure, shortened: as §2
[21] = Selectivity index, ratio of IC50 for HLF to IC50 for human A549 cells; procedure, shortened: as §2
[22] = Antiproliferative activity against HLF after 48 hrs by MTT assay; format: cell-based; conditions: Homo sapiens; procedure, shortened: as §1
A549 [23] = test: Induction of mitochondrial membrane disruption in human A549 cells assessed as cells with mitochondrial membrane potential loss at 8 nM after 48 hrs by JC1 staining based flow cytometry (reference value: 0.82%); format: functional

Work on `C[Se]c1ccc(N(C)c2nc(C)nc3ccccc23)cc1` yielded an Activity (A549 [1]) of 6.8%, an Activity (A549 [2]) of 28.75% and an Activity (A549 [3]) of 36.52%. For the same molecule, the IC50 (HCT-116) was 3 nM, the Activity (A549 [4]) was 10.31% and the IC50 (RKO) was 4 nM. The IC50 (MGC-803) was 7 nM, the IC50 [5] was 1890 nM and the Activity (A549 [6]) was 78.97%. It also gave an Activity (A549 [7]) of 16.35%, an Activity (A549 [8]) of 20.5% and an Activity (A549 [9]) of 42.83%. The Activity (A549 [10]) was 0.9%, the Activity (A549 [11]) was 83.86% and the IC50 (BJ) was 19 nM. It also gave an Activity (A549 [12]) of 3.82%, an Activity (A549 [13]) of 3.19% and an Activity (A549 [14]) of 54.14%. For the same molecule, the IC50 (LoVo) was 9 nM, the IC50 (A549/CDDP) was 9 nM and the IC50 (MCF7) was 10 nM. The IC50 (HeLa) was 3 nM, the “Ratio IC50” value [15] was 9.5 and the Activity (A549 [16]) was 6.35%. For the same molecule, the IC50 (L02) was 19 nM, the Activity (A549 [17]) was 15.85% and the Activity (A549 [18]) was 2.28%. The “Ratio IC50” value [19] was 4.09, the IC50 (HepG2) was 4 nM and the IC50 (MDA-MB-231) was 4 nM. For the same molecule, the “Ratio IC50” value [20] was 9.5, the “Ratio IC50” value [21] was 10 and the IC50 [22] was 20 nM. The Activity (A549 [23]) was 63.13%.
